Reference: ChEMBL document CHEMBL4706489, “Hydrogen sulfide releasing oridonin derivatives induce apoptosis through extrinsic and intrinsic pathways” (Eur J Med Chem, 2020)
The source made the active and inactive calls. The rule behind the calls is not given here.

How the values were obtained:
K562 [1] = assay: Induction of cell cycle arrest in human K562 cells assessed as accumulation at G2 phase at 2 uM after 48 hrs by propidium iodide staining based flow cytometric analysis (reference value: 10.96 to 12.03%); type: functional
HepG2 [2] = assay: Induction of apoptosis in human HepG2 cells assessed as early apoptotic cells at 1 uM after 48 hrs by annexin V FITC and propidium iodide staining based flow cytometric analysis (reference value: 2.89%); type: functional
K562 [3] = assay: Induction of apoptosis in human K562 cells assessed as chromatin shrinking after 24 to 48 hrs by Hoechst 33258 staining based fluorescence microscopic method; type: functional, cell-based; settings: dose 1-4 µM, time 24-48 hrs
In short: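 K562 cells were exposed to 1.0, 2.0 or 4.0 test agent, with DMSO as vehicle control, for 24 h and 48 h. They were harvested, washed twice in PBS and stained with Hoechst 33258 (0.5 mg/mL in PBS) for 30 min in darkness. Slides were viewed by fluorescence microscopy with a DAPI filter. Three random fields of about 200 nuclei per sample were scored as % apoptotic nuclei. Three independent experiments.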

HepG2 [4] = assay: Induction of apoptosis in human HepG2 cells assessed as early apoptotic cells at 2 uM after 48 hrs by annexin V FITC and propidium iodide staining based flow cytometric analysis (reference value: 2.89%); type: functional
K562 [5] = assay: Induction of apoptosis in human K562 cells assessed as increase in DR5 protein expression at 1 uM after 24 hrs by chemiluminescence based apoptosis array method; type: functional, cell-based
In short: (§1)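 K562 cells were treated with 1 test agent for 24 h. Diluted total-cell lysates were applied to a human apoptosis antibody array covering 35 apoptosis-related proteins for 24 h. Unbound protein was washed off, and arrays were probed with a biotinylated detection antibody for 1 h. Relative expression was read from chemiluminescent signal by digital imaging.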

K562 [6] = assay: Induction of apoptosis in human K562 cells assessed as viable cells at 1 uM after 48 hrs by annexin V FITC and propidium iodide staining based flow cytometric analysis (reference value: 96.76%); type: functional; settings: read-out: Activity
K562 [7] = assay: Induction of apoptosis in human K562 cells assessed as necrotic cells at 1 uM after 48 hrs by annexin V FITC and propidium iodide staining based flow cytometric analysis (reference value: 0.69%); type: functional
K562 [8] = assay: Induction of apoptosis in human K562 cells assessed as viable cells at 0.5 uM after 48 hrs by annexin V FITC and propidium iodide staining based flow cytometric analysis (reference value: 96.76%); type: functional; settings: read-out: Activity
K562 [9] = assay: Induction of apoptosis in human K562 cells assessed as viable cells at 2 uM after 48 hrs by annexin V FITC and propidium iodide staining based flow cytometric analysis (reference value: 96.76%); type: functional; settings: read-out: Activity
HepG2 [10] = assay: Induction of apoptosis in human HepG2 cells assessed as early apoptotic cells at 0.5 uM after 48 hrs by annexin V FITC and propidium iodide staining based flow cytometric analysis (reference value: 2.89%); type: functional
HepG2 [11] = assay: Induction of apoptosis in human HepG2 cells assessed as necrotic cells at 0.5 uM after 48 hrs by annexin V FITC and propidium iodide staining based flow cytometric analysis (reference value: 0.89%); type: functional
HepG2 (human) = assay: Induction of apoptosis in human HepG2 cells after 48 hrs by annexin V FITC and propidium iodide staining based flow cytometric analysis; settings: dose 0.5-2 µM
K562 [12] = assay: Induction of cell cycle arrest in human K562 cells assessed as accumulation at G1 phase at 0.5 uM after 48 hrs by propidium iodide staining based flow cytometric analysis (reference value: 43.24 to 43.37%); type: functional
K562 [13] = assay: Antiproliferative activity against human K562 cells assessed as reduction in cell viability after 72 hrs by MTT assay; settings: K562, 72 h
HepG2 [14] = assay: Antiproliferative activity against human HepG2 cells assessed as reduction in cell viability after 72 hrs by MTT assay; settings: HepG2, 72 h
K562 [15] = assay: Induction of apoptosis in human K562 cells assessed as decrease in XIAP protein expression at 1 uM after 24 hrs by chemiluminescence based apoptosis array method; type: functional, cell-based; in short: as §1
K562 [16] = assay: Induction of apoptosis in human K562 cells assessed as decrease in survivin protein expression at 1 uM after 24 hrs by chemiluminescence based apoptosis array method; type: functional, cell-based; in short: as §1
K562 [17] = assay: Induction of cell cycle arrest in human K562 cells assessed as accumulation at S phase at 0.5 uM after 48 hrs by propidium iodide staining based flow cytometric analysis (reference value: 44.73 to 45.96%); type: functional
MCF7 = assay: Antiproliferative activity against human MCF7 cells assessed as reduction in cell viability after 72 hrs by MTT assay; settings: MCF7, 72 h
K562 [18] = assay: Induction of apoptosis in human K562 cells assessed as increase in Bax protein expression at 1 uM after 24 hrs by chemiluminescence based apoptosis array method; type: functional, cell-based; in short: as §1
K562 [19] = assay: Induction of apoptosis in human K562 cells assessed as decrease in C-IAP2 protein expression at 1 uM after 24 hrs by chemiluminescence based apoptosis array method; type: functional, cell-based; in short: as §1
HepG2 [20] = assay: Induction of cell cycle arrest in human HepG2 cells assessed as accumulation at G2 phase at 2 uM after 48 hrs by propidium iodide staining based flow cytometric analysis (reference value: 16.48 to 16.97%); type: functional
K562 [21] = assay: Induction of apoptosis in human K562 cells assessed as early apoptotic cells at 0.5 uM after 48 hrs by annexin V FITC and propidium iodide staining based flow cytometric analysis (reference value: 2.13%); type: functional
HepG2 [22] = assay: Induction of cell cycle arrest in human HepG2 cells assessed as accumulation at G2 phase at 0.5 uM after 48 hrs by propidium iodide staining based flow cytometric analysis (reference value: 16.48 to 16.97%); type: functional
In short: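 HepG2 cells were treated with 0, 0.50, 1.0 or 2.0 test agent for 48 h. Cells were washed in cold PBS and fixed in 70% ethanol at −20 °C overnight. DNA-content distribution was measured by flow cytometry. Mean ± SD, three independent experiments.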

K562 [23] = assay: Induction of cell cycle arrest in human K562 cells assessed as accumulation at G2 phase at 1 uM after 48 hrs by propidium iodide staining based flow cytometric analysis (reference value: 10.96 to 12.03%); type: functional
L02 = assay: Cytotoxicity against human L02 cells assessed as cell viability after 72 hrs by MTT assay; settings: L02, 72 h
K562 [24] = assay: Induction of cell cycle arrest in human K562 cells assessed as accumulation at G2 phase at 0.5 uM after 48 hrs by propidium iodide staining based flow cytometric analysis (reference value: 10.96 to 12.03%); type: functional
HCT-116 = assay: Antiproliferative activity against human HCT-116 cells assessed as reduction in cell viability after 72 hrs by MTT assay; settings: HCT-116, 72 h
HepG2 [25] = assay: Induction of apoptosis in human HepG2 cells assessed as late apoptotic cells at 0.5 uM after 48 hrs by annexin V FITC and propidium iodide staining based flow cytometric analysis (reference value: 3.17%); type: functional

In the case of `C=C1C(=O)[C@]23[C@H](OC(=O)CCC(=O)OCCCCCCOc4ccc(-c5cc(=S)ss5)cc4)[C@H]1CC[C@H]2[C@@]12CO[C@@]3(O)[C@@H](O)[C@@H]1C(C)(C)CC[C@@H]2OC(C)=O`, the Activity (K562 [1]) is reported as 7.39%, the Activity (HepG2 [2]) is reported as 25.53% and the Activity (K562 [3]) is reported as “Dose-dependent effect”. For the same molecule, the Activity (HepG2 [4]) was 26.44%, the Activity (K562 [5]) was “Active” and the viability at 1 µM (K562 [6]) was 79.1%. For the same molecule, the Activity (K562 [7]) was 1.16%, the viability at 0.5 µM (K562 [8]) was 87% and the viability at 2 µM (K562 [9]) was 47.4%. The Activity (HepG2 [10]) was 10.52%, the Activity (HepG2 [11]) was 2.7% and the Activity (HepG2 (human)) was “Dose-dependent effect”. The Activity (K562 [12]) was 38.61%, the IC50 (K562 [13]) was 0.95 µM and the IC50 (HepG2 [14]) was 2.57 µM. For the same molecule, the Activity (K562 [15]) was “Active”, the Activity (K562 [16]) was “Active” and the Activity (K562 [17]) was 50.32%. The IC50 (MCF7) was 16.1 µM, the Activity (K562 [18]) was “Active” and the Activity (K562 [19]) was “Active”. It also gave an Activity (HepG2 [20]) of 6.6%, an Activity (K562 [21]) of 7.1% and an Activity (HepG2 [22]) of 13.24%. The Activity (K562 [23]) was 10.32%, the IC50 (L02) was 17.6 µM and the Activity (K562 [24]) was 11.07%. It also gave an IC50 (HCT-116) of 5.81 µM and an Activity (HepG2 [25]) of 10.09%.
